Reference: article PMC10621021 (ACS Omega, 2023)
“And” between values parts separate entries of the source, which are not always exact repeats. Equal values may be shown once.

What was measured:
[1] = tested on: L. amazonensis promastigotes; experiment: Antileishmanial activity against promastigotes of L. amazonensis; assay type: cell-based, Leishmania amazonensis; settings: for antileishmanial activity on promastigotes (in words): L. amazonensis promastigotes, up to 100 μM; for IC50: Leishmania amazonensis, 72 h, read-out: Promastigotes IC50, L. amazonensis promastigotes, MTT, 72 h, 6.25–100 μM
Outline: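 Log-phase promastigotes at 2 × 10^6 cells/mL exposed to compound 6.25–100 μM for 72 h at 25 °C. MTT (5 mg/mL solution) added for 4 h, absorbance read at 570 nm. Viability is expressed relative to untreated parasites. IC50 from three independent experiments; miltefosine was the reference.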

[2] = tested on: intracellular amastigotes of L. amazonensis RFP; assay type: cell-based, Leishmania amazonensis; settings: for antileishmanial activity on amastigotes (in words): L. amazonensis intracellular amastigotes, up to 100 μM
Outline: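 BALB/c peritoneal macrophages (3% thioglycolate-elicited), adherent, infected 10:1 with stationary-phase RFP-transfected L. amazonensis IFLA/BR/67/PH8 promastigotes. After 4 h, wash, then compound 12.5–100 μM for 72 h at 33 °C, 5% CO2. Lysis in deionized water, fluorescence Ex 540/Em 600 nm. IC50 from mean of three independent experiments.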

HEPG2 = experiment: MTT cell viability, HEPG2; assay type: cell-based, human; settings: 25 μM
MDA-MB-231 = experiment: MTT cell viability, MDA-MB-231; assay type: cell-based, human; settings: 25 μM
[3] = tested on: amastigote stages of Leishmania major; settings: cited from earlier work

| SMILES | antileishmanial activity on promastigotes (in words) [1] | antileishmanial activity on amastigotes (in words) [2] | cytotoxicity on HEP-G2 (in words) (HEPG2) | cytotoxicity on MDA-MB-231 (in words) (MDA-MB-231) | also measured |
| --- | --- | --- | --- | --- | --- |
| CC(C)(C)CC(C)(C)Nc1c(-c2cccnc2)nc2ncccn12 [Compound 25, 2-(pyridin-3-yl)-N-(2,4,4-trimethylpentan-2-yl)imidazo[1,2-a]pyrimidin-3-amine] | evaded the activity | evaded the activity | no any significant cytotoxicity | no any significant cytotoxicity | – |
| CCCCCCCCc1nc2ncccn2c1NC(C)(C)CC(C)(C)C [Compound 28, 2-octyl-N-(2,4,4-trimethylpentan-2-yl)imidazo[1,2-a]pyrimidin-3-amine] | moderate activity | moderate activity | – | – | – |
| CC(C)(C)CC(C)(C)Nc1c(-c2ccccc2)nc2ncccn12 [Compound 18, 2-phenyl-N-(2,4,4-trimethylpentan-2-yl)imidazo[1,2-a]pyrimidin-3-amine] | – | – | no any significant cytotoxicity | no any significant cytotoxicity | – |
| CC(C)(C)CC(C)(C)Nc1c(-c2cccc([N+](=O)[O-])c2)nc2ncccn12 [Compound 23, 2-(3-nitrophenyl)-N-(2,4,4-trimethylpentan-2-yl)imidazo[1,2-a]pyrimidin-3-amine] | did not show any biological activity | did not show any biological activity | – | – | – |
| Cc1ccc(-c2c(-c3ccccc3)nc3ccccn23)cc1 [Compound 2, 2-phenyl-3-(p-tolyl)imidazo[1,2-a]pyridine] | – | – | – | – | IC50 [3]: 4 µM |
| CCCCc1nc2ncccn2c1NC(C)(C)CC(C)(C)C [Compound 27, 2-butyl-N-(2,4,4-trimethylpentan-2-yl)imidazo[1,2-a]pyrimidin-3-amine] | moderate activity | moderate activity | – | – | – |
| CC(C)(C)CC(C)(C)Nc1c(-c2cccc(C#N)c2)nc2ncccn12 [Compound 24, 3-(3-((2,4,4-trimethylpentan-2-yl)amino)imidazo[1,2-a]pyrimidin-2-yl)benzonitrile] | – | – | no any significant cytotoxicity | no any significant cytotoxicity | IC50 [1]: < 10 µM; Selectivity Index ([2]; SI: CC50 in peritoneal macrophages/IC50 in intracellular amastigotes): 10 and > 10 |
| CC(C)(C)CC(C)(C)Nc1c(-c2cccs2)nc2ncccn12 [Compound 26, 2-(thiophen-2-yl)-N-(2,4,4-trimethylpentan-2-yl)imidazo[1,2-a]pyrimidin-3-amine] | – | showed an effect on L. amazonensis amastigotes only | – | – | – |
| COc1ccc(-c2nc3ncccn3c2NC(C)(C)CC(C)(C)C)cc1O [Compound 22, 2-methoxy-5-(3-((2,4,4-trimethylpentan-2-yl)amino)imidazo[1,2-a]pyrimidin-2-yl)phenol] | not tolerated for the antileishmanial activity | not tolerated for the antileishmanial activity | no any significant cytotoxicity | no any significant cytotoxicity | – |
| CC(C)(C)CC(C)(C)Nc1c(-c2ccc3c(c2)OCO3)nc2ncccn12 [Compound 14, 2-(benzo[d][1,3]dioxol-5-yl)-N-(2,4,4-trimethylpentan-2-yl)imidazo[1,2-a]pyrimidin-3-amine] | – | – | – | – | IC50 [1]: 46.1 µM |
